Source: ChEMBL document CHEMBL1143134, “The number and distances of positive charges of polyamine side chains in a series of perylene diimides significantly influence their ability to induce G-quadruplex structures and inhibit human telomerase” (Bioorg Med Chem, 2008)
Calls of active or inactive are those of the source. No cut-off for these calls is given here.

What was measured:
[1] = target: Telomerase reverse transcriptase (Homo sapiens) (UniProt O14746); experiment: Inhibition of human telomerase at 2 uM by TRAP assay
Sequence of Telomerase reverse transcriptase (Homo sapiens) (O14746 whole entry): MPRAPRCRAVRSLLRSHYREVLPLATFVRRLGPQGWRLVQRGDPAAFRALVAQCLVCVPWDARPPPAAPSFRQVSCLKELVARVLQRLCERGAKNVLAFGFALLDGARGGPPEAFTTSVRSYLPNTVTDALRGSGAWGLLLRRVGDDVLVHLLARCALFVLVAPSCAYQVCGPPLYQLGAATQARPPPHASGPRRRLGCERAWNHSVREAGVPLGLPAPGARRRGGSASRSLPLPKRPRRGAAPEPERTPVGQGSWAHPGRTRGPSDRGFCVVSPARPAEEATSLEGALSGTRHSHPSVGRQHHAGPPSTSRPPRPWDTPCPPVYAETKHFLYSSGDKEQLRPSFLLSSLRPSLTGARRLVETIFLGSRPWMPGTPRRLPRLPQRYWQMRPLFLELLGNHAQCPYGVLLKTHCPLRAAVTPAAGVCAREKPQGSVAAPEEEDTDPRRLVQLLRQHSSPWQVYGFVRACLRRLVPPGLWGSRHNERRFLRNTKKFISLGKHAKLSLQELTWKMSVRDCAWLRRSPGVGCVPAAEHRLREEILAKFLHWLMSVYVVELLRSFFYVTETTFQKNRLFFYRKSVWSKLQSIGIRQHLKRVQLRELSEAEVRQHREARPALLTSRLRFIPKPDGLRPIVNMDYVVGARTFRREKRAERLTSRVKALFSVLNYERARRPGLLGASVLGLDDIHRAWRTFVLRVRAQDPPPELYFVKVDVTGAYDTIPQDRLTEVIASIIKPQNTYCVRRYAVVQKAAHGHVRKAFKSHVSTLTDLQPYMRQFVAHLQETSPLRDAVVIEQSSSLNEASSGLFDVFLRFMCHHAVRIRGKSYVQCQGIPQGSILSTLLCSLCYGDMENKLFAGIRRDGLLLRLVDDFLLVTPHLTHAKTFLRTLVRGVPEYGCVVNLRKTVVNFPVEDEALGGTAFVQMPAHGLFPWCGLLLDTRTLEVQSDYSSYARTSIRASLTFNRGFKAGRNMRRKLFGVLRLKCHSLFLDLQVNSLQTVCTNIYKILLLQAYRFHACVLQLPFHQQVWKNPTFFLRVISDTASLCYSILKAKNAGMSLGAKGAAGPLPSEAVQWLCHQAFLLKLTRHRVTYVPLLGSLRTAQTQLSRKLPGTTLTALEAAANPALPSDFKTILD
Procedure, shortened: (§1)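 Cell-free modified TRAP assay using TSG4 primer and HeLa cell extract in TRAP buffer (20 mM Tris-HCl pH 8.3, 1.5 mM MgCl2, 68 mM KCl, 0.05% Tween 20, 1 mM EGTA). Compounds (2–20 µM) preincubated with primer for 2 h at 30 °C before extract was added. A 130-bp internal standard controls PCR efficiency. Percent inhibition from at least three independent experiments.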

[2] = target: Telomerase reverse transcriptase (Homo sapiens) (UniProt O14746); experiment: Inhibition of human telomerase by TRAP assay; procedure, shortened: as §1

| inhibition [1] | Activity [2] | Compound |
| --- | --- | --- |
| 30% | – | NCCCNCCCCNCCN1C(=O)c2ccc3c4ccc5c6c(ccc(c7ccc(c2c37)C1=O)c64)C(=O)N(CCNCCCCNCCCN)C5=O |
| – | Active | CC(=O)NCCCNCCCCNCCN1C(=O)c2ccc3c4ccc5c6c(ccc(c7ccc(c2c37)C1=O)c64)C(=O)N(CCNCCCCNCCCNC(C)=O)C5=O |
